High-throughput results (PubChem BioAssay)
PAX8 inh HTS – inhibitors of PAX8-driven TPO luciferase reporter, primary screen, RMG-I cells, single concentration; SteadyGlo, 24 h; inhibition, % at 12.6 µM; 360,000 compounds, 1.2% hits;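 active = mean replicate inhibition at least 60% with every replicate also reaching 60%; inconclusive = only one of the two criteria is met; inactive = mean below 60% and not all replicates reaching 60%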;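 note: luciferase light reporting Pax8 driven TPO promoter activity; plate controls were median of neutral control wells for no effect and mitoxantrone controls for full effect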
HIV Env fusion – inhibitors of HIV-1 Env-driven cell-cell fusion, primary screen, HeLa-JRFL effector, CEM21 target cells, luciferase; 360,000 compounds, 1.1% hits; AID 651610, 2012; inhibition, % at 12.3 µM;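 active = mean replicate inhibition score of at least 50 and every replicate individually at or above 50; inconclusive = only one of the two criteria met; inactive = mean below 50 and not all replicates reaching 50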;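 note: 0% = plate neutral controls and 100% = maraviroc near 300 nM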
FGF22 binding-1 – binders of human FGF22 protein, primary screen, FGF22 synaptogenesis inhibitor project, biophysical, thermal shift, single point. Fibroblast growth factor 22 (Homo sapiens), Q9HCT0. recombinant FGF22 thermal shift, SYPRO orange fluorescence; percent of sucrose octasulfate shift, DMSO zero. activity (Tm shift, normalised), % at 9.99 µM. 340,000 compounds, 1.5% hits. AID 651658, 2012;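 active = mean Tm shift, scaled 0 neutral to 100 positive control, at about 1.3% or above, every replicate too, limit read from the data; inconclusive = no clear call, values can overlap the other calls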
Target sequence (Q9HCT0 whole entry, looked up): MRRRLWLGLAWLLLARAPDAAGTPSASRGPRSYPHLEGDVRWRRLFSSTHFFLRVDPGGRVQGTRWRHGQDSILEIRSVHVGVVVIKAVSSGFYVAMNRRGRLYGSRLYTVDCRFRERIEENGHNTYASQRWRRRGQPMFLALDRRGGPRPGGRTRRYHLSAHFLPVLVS
PGC1a acetyl inh – inhibitors of PGC1a acetylation signal, primary screen, cell-based, U2OS, AlphaScreen, inhibitor mode. AlphaScreen anti-acetyl-lysine; with virally co-expressed GCN5 acetyltransferase. inhibition, % at 15.6 µM. 350,000 compounds, 0.17% hits;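 active = every replicate shows inhibition of at least 40%; inconclusive = mean inhibition at least 40% but some replicate below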;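 note: 0% = neutral control wells and 100% = positive control wells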
FN deposition inh – inhibitors of fibronectin matrix deposition, primary screen, AH1F cells, Alexa488-fibronectin fluorescence, plate reader. 350,000 compounds, 0.086% hits. AID 743247, 2014. AH1F fibroblasts, overnight. inhibition, % at 12.6 µM;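 active = mean inhibition across replicates of 30% or more, regardless of how many single replicates reach that level; inconclusive = mean under 30% yet at least half of replicates reach 30%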;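 note: positive control wells lacked labelled fibronectin entirely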
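Material: AH1F fibroblasts assembling fluorescent fibronectin matrix; amount: 10000 AH1F cells/well; medium: DMEM, 2% serum; reagent: Alexa488-fibronectin, 24 nM final in well; dosing: single compound dose, delivered by pin transfer; incubation: 1 h adhesion, overnight exposure; detection: fluorescence after three HBSS washes, excitation 485 nm, emission 525 nm; measure: fibronectin deposition inhibition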
EWS-Fli inh – EWS/Fli-driven NR0B1 reporter inhibitors, primary screen, A673 cells, NR0B1 luciferase, luminescence, MLPCN library | AID 651661, 2012 | viability-normalised | 350,000 compounds, 0.67% hits | inhibition, % at 12.6 µM;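 active = mean inhibition of at least 50% after viability correction, with every replicate also passing that limit; inconclusive = mean reaches 50% but only one of two replicates passes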;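 note: firefly luciferase signal divided by Alamar Blue viability fluorescence both relative to DMSO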
FGF22 binding-2 – binders of human FGF22 protein, dose response, FGF22 synaptogenesis inhibitor project, biophysical, thermal shift, cherry-pick retest | shares compounds with FGF22 binding-1 | recombinant FGF22 thermal shift, SYPRO orange fluorescence | thermal shift activity, °C (ΔTm) at 38 µM | 1,000 compounds, 2% hits | AID 720646, 2013;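 active = fitted rise in melting shift crosses a set limit at or below the top valid dose tested; inconclusive = flat fit at mid-level activity, or a poor quality fit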
SYPRO no-protein – compound-only thermal shift signal without protein, dose response, artefact control for FGF22 binder project, biochemical, cherry-picked samples, RT-PCR instrument; shares compounds with FGF22 binding-1; compound-only SYPRO orange thermal shift counter-screen, no protein; AC50, µM (top dose mostly 38 µM); 1,000 compounds, 2% hits;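 active = rising signal whose fitted curve reaches the 0.54 level within the top valid dose, showing a melting point, actives reach about 13 µM in these data; inactive = the rest, including activity in the opposite direction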; note: value is where the raw curve crosses a fixed level and not half-maximal
DNA binder FP – DNA binders by acridine orange displacement, dose response, counter-screen for EWS/Fli inhibitor project, biochemical, fluorescence polarization, cherry-pick | shares compounds with EWS-Fli inh | salmon sperm DNA acridine orange fluorescence polarization | AC35, µM (highest dose often 68 µM), inactives show at the top dose activity change, negative = DNA binding | 640 compounds, 2% hits | AID 720586, 2013;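 active = fitted curve reaches a 35% signal fall AC35 below twice the sample's top valid tested dose, actives reach about 48 µM in these data; inactive = the rest, including activity in the rising direction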;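 note: lower polarization ratio signals compound binding to DNA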
C2C12 COX5a inh – inhibitors of PGC-1a-driven COX5a expression, dose response, cell-based, C2C12 myotubes, RT-qPCR, cherry-picked samples. shares compounds with PGC1a acetyl inh. C2C12 myotubes PGC-1a adenovirus. maximal activity, %. 45 tested, under 10 active. AID 743461, 2014;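 active = fitted dose curve reaching 40% activity at or below the highest valid dose tested; inconclusive = flat fit between 30% and 70%, or an unusable fit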
AID743468 – change in PGC-1a target gene PDK4 expression, dose response, C2C12 myotubes, RT-qPCR, cherry-pick; shares compounds with PGC1a acetyl inh; PGC-1a adenovirus, PDK4 mRNA qPCR; PDK4 expression increase, % at 19.5 µM; 45 tested, under 10 active; AID 743468, 2014;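 active = fitted curve reaching a 40% PDK4 expression rise at or below the top valid tested dose; inconclusive = no clear call, values can overlap the other calls; inactive = the rest, including shifts the wrong way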
* marks the source's active call; other numbers are inactive results; i = inactive; u = inconclusive; x = no result given; ! = not active in a repeat; [ ] = another dose, or the depositor's remark. Shown are actives, neighbours in structure and some others; about 3.1% of the full set was active somewhere.

SMILES	PAX8 inh HTS	HIV Env fusion	FGF22 binding-1	PGC1a acetyl inh	FN deposition inh	EWS-Fli inh	DNA binder FP	others
Cc1ccc(OC(=O)N(C)C[C@@H]2OCc3cnnn3CCCC(=O)N([C@@H](C)CO)C[C@H]2C)cc1	15	8	0	-1	3	-17	x
COC(=O)[C@H]1[C@H](CO)[C@H]2Cn3c(cccc3=O)[C@@H]1N2C(=O)C1CC1	x	0[16.7 µM]	0	x	x	0	x
CC1OC(OC2CC(O)C3(CO)C4C(O)CC5(C)C(C6=CC(=O)OC6)CCC5(O)C4CCC3(O)C2)C(O)C(O)C1O (centres undefined)	x	x	0	81*	x	68*	5%
COC1C(C)OC(OC2CC(C)(O)Cc3cc4c(c(O)c32)C(=O)c2c(O)cc3c(c2C4=O)OC2OC3(C)C(O)C(N(C)C)C2O)C(OC)C1(C)OC (centres undefined)	x	71*	-1	x	-4	56*	1.3µM*
C[C@H]1CN([C@@H](C)CO)C(=O)CCCn2nncc2CO[C@@H]1CN(C)C(=O)Oc1ccc2ccccc2c1	x	16[16.7 µM]	0	6	-4	-5	x
FC(F)(F)CN1C[C@@H]2N[C@H](C1)C2c1ccc(Br)cc1 (some centres undefined)	x	x	x	x	14	x	x
COc1ccc(-c2ccc([C@H]3[C@@H](CO)N4CCCCN(C(=O)Cc5ccncc5)C[C@H]34)cc2)cc1	8	x	1	-8	x	5	x
C[C@@H]1CN([C@@H](C)CO)C(=O)CCCn2nncc2CO[C@@H]1CN(C)C(=O)Oc1ccc2ccccc2c1	-8	12	0	15	0	0	x
O=C(O)[C@@H]1[C@@H](CO)[C@@H]2Cn3c(ccc(-c4ccncc4)c3=O)[C@H]1N2C(=O)C1CCCC1	x	x	x	x	x	5	x
CCn1nc(/C=C/c2ccccc2)nc2c(=O)n(C)c(=O)nc1-2	94*	27	0	69*	x	28	x	C2C12 COX5a inh=-56;AID743468=-55
COc1ccc(C(=O)N/N=C/C23CC[C@@H](O)CC2(O)CC[C@@H]2[C@@H]3CCC3(C)C(C4=CC(=O)OC4)CCC23O)cc1 (some centres undefined)	-16	-24	0	9	1	11	x
C[C@@H]1O[C@@H](O[C@@H]2C=C3CC[C@@H]4C(CC[C@]5(C)[C@@H](c6ccc(=O)oc6)CC[C@]45O)[C@@]3(C)CC2)[C@H](O)[C@H](O)[C@H]1O (some centres undefined)	108*	93*	0	67*	13	71*	-10%
C[C@@H]1O[C@@H](O[C@@H]2C=C3CCC4C(CC[C@]5(C)[C@@H](c6ccc(=O)oc6)CC[C@]45O)[C@@]3(C)CC2)[C@H](O)[C@H](O)[C@H]1O (some centres undefined)	110*	65*	0	60*	5	71*	2%
COC(=O)[C@H]1[C@H](CO)[C@H]2Cn3c(ccc(-c4ccccc4F)c3=O)[C@@H]1N2CC1CCCC1	x	8[16.7 µM]	0	x	x	66*	-10%
CCN1[C@@H]2Cn3c(ccc(-c4cccc(OC)c4)c3=O)[C@H]1[C@@H](C(=O)OC)[C@@H]2CO	3	x	0	x	x	-37	x
N/C(=N\[N+](=O)[O-])NCCCC(NC(=O)CNC(=O)c1ccccc1)C(=O)O (centres undefined)	-14	21	2.5*	x	-17	2	x	FGF22 binding-2=0.08;SYPRO no-protein=i
O=C1NC(=S)NC(=O)C1=Cc1cccn1-c1ccc(O)cc1	32	-56	0	x	3	71*	0%
Cc1ccc(S(=O)(=O)N(C)C[C@@H]2Oc3cc(Br)ccc3S(=O)(=O)N([C@@H](C)CO)C[C@H]2C)cc1	-6	28[16.7 µM]	2.2*	-25	x	3	x	FGF22 binding-2=-0.038;SYPRO no-protein=i
COc1ccc(C#Cc2ccc([C@H]3[C@H]4CN(C(=O)Cc5ccncc5)CCCCN4[C@H]3CO)cc2)cc1	43	x	1	5	x	x	x
COC(=O)[C@@H]1[C@@H](CO)[C@@H]2Cn3c(ccc(-c4ccccc4F)c3=O)[C@H]1N2C(=O)C1CC1	2	x	0	3	x	-4	x
O=C(O)[C@@H]1[C@@H](CO)[C@@H]2Cn3c(ccc(C4=CCCCC4)c3=O)[C@H]1N2CCc1ccccc1	x	-2[16.7 µM]	x	x	x	-5	x
CC(=O)OC1CC(OC2C(O)CC(OC3C(O)CC(OC4CCC5(C)C(CCC6C5CCC5(C)C(C7=CC(=O)OC7)CCC65O)C4)OC3C)OC2C)OC(C)C1OC1OC(CO)C(O)C(O)C1O (centres undefined)	102*	69*	0	u	5	53*	-17%
OC(CNCCc1c[nH]c2ccccc12)c1ccccc1 (centres undefined)	10	13	1.4*	x	-12	11	x	FGF22 binding-2=-0.17;SYPRO no-protein=i
COc1ccccc1CN1CCN(C(=O)COc2ccccc2)CC1	-1	11	x	-14	-4	x	x
CC(=O)c1c(C)n(Cc2ccccc2)c2ccc(O)cc12	7	36	0	8	3	0	x
C[C@@H]1O[C@@H](O[C@H]2C[C@@H](O)[C@]3(CO)[C@H]4[C@H](O)C[C@]5(C)[C@@H](C6COC(=O)C6)CC[C@]5(O)[C@@H]4CC[C@]3(O)C2)[C@H](O)[C@H](O)[C@H]1O (some centres undefined)	105*	-157	0	0	8	70*	-1%
Cc1ccc(S(=O)(=O)N(C)C[C@H]2Oc3cc(Br)ccc3S(=O)(=O)N([C@H](C)CO)C[C@@H]2C)cc1	-8	41[16.7 µM]	1.6*!	-32	-5	-1	x	FGF22 binding-2=-1.9;SYPRO no-protein=10µM*
N/C(=N\[N+](=O)[O-])N1CCN(C(=O)c2ccccc2)CC1	3	2	0	x	-2	-1	x
